# Assay results reported in ChEMBL document CHEMBL4689842, “EUbOPEN Chemogenomics Library wave 1” (2021).
# System: U2OS
# Assay: Multiplex assay against U2OS
# Format: toxicity, cell-based
# Settings: human
# Summary of the method: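 Live cells carried four stains from seeding: Hoechst33342, BioTracker Green Microtubule Cytoskeleton Dye, MitoTracker Red and Annexin V Alexa Fluor 680. They were imaged on a CQ1 microscope at 37°C and 5% CO2 after compound addition. Using CellPathfinder machine-learning gating, cells were split into Hoechst high-intensity objects or normal cells, normal cells into healthy, pyknosed or fragmented nuclei, and pyknosed cells into mitotic or apoptotic; tubulin, mitochondrial-mass and membrane-permeability phenotypes are per cents of healthy-nucleus cells.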
# [1] = 12 h, 1 µM, compound concentration 1 uM, replicate 1
# [2] = 12 h, 1 µM, compound concentration 1 uM, replicate 2
# [3] = 12 h, 10 µM, compound concentration 10 uM, replicate 1
# [4] = 12 h, 10 µM, compound concentration 10 uM, replicate 2
# [5] = 24 h, 1 µM, compound concentration 1 uM, replicate 1
# [6] = 24 h, 1 µM, compound concentration 1 uM, replicate 2
# [7] = 24 h, 10 µM, compound concentration 10 uM, replicate 1
# [8] = 24 h, 10 µM, compound concentration 10 uM, replicate 2
# [9] = 48 h, 1 µM, compound concentration 1 uM, replicate 1
# [10] = 48 h, 1 µM, compound concentration 1 uM, replicate 2
# [11] = 48 h, 10 µM, compound concentration 10 uM, replicate 1
# [12] = 48 h, 10 µM, compound concentration 10 uM, replicate 2
compound,measurement,setting,value
COc1cc(Nc2nccc(-c3cnn4nc(OC)ccc34)n2)cc(C(F)(F)F)c1,Population Apoptotic (%),[1],27%
same,Population Fragmented Nuclei (%),[1],12%
same,Population Healthy Nuclei (%),[1],74%
same,Population Hoechst High Intensity Objects (%),[1],7%
same,Population Membrane Permeable-Phenotype (%),[1],6%
same,Population Mitochondria Different-Phenotype (%),[1],12%
same,Population Mitotic Cells (%),[1],72%
same,Population Normal (%),[1],92%
same,Population Pyknosed Nuclei (%),[1],12%
same,Population Tubulin-Different-Phenotype (%),[1],9%
same,Total Cell Count,[1],189
same,Population Apoptotic (%),[2],50%
same,Population Fragmented Nuclei (%),[2],8%
same,Population Healthy Nuclei (%),[2],86%
same,Population Hoechst High Intensity Objects (%),[2],3%
same,Population Membrane Permeable-Phenotype (%),[2],2%
same,Population Mitochondria Different-Phenotype (%),[2],16%
same,Population Mitotic Cells (%),[2],50%
same,Population Normal (%),[2],96%
same,Population Pyknosed Nuclei (%),[2],5%
same,Population Tubulin-Different-Phenotype (%),[2],16%
same,Total Cell Count,[2],44
same,Population Apoptotic (%),[3],60%
same,Population Fragmented Nuclei (%),[3],32%
same,Population Healthy Nuclei (%),[3],55%
same,Population Hoechst High Intensity Objects (%),[3],15%
same,Population Membrane Permeable-Phenotype (%),[3],7%
same,Population Mitochondria Different-Phenotype (%),[3],46%
same,Population Mitotic Cells (%),[3],39%
same,Population Normal (%),[3],84%
same,Population Pyknosed Nuclei (%),[3],11%
same,Population Tubulin-Different-Phenotype (%),[3],27%
same,Total Cell Count,[3],192
same,Population Apoptotic (%),[4],33%
same,Population Fragmented Nuclei (%),[4],27%
same,Population Healthy Nuclei (%),[4],61%
same,Population Hoechst High Intensity Objects (%),[4],34%
same,Population Membrane Permeable-Phenotype (%),[4],3%
same,Population Mitochondria Different-Phenotype (%),[4],6%
same,Population Mitotic Cells (%),[4],66%
same,Population Normal (%),[4],65%
same,Population Tubulin-Different-Phenotype (%),[4],15%
same,Total Cell Count,[4],82
same,Population Apoptotic (%),[5],24%
same,Population Fragmented Nuclei (%),[5],14%
same,Population Healthy Nuclei (%),[5],61%
same,Population Hoechst High Intensity Objects (%),[5],6%
same,Population Membrane Permeable-Phenotype (%),[5],7%
same,Population Mitochondria Different-Phenotype (%),[5],20%
same,Population Mitotic Cells (%),[5],75%
same,Population Normal (%),[5],93%
same,Population Pyknosed Nuclei (%),[5],24%
same,Population Tubulin-Different-Phenotype (%),[5],16%
same,Total Cell Count,[5],214
same,Population Apoptotic (%),[6],45%
same,Population Fragmented Nuclei (%),[6],10%
same,Population Healthy Nuclei (%),[6],77%
same,Population Hoechst High Intensity Objects (%),[6],2%
same,Population Membrane Permeable-Phenotype (%),[6],4%
same,Population Mitochondria Different-Phenotype (%),[6],10%
same,Population Mitotic Cells (%),[6],54%
same,Population Normal (%),[6],97%
same,Population Pyknosed Nuclei (%),[6],12%
same,Population Tubulin-Different-Phenotype (%),[6],19%
same,Total Cell Count,[6],43
same,Population Apoptotic (%),[7],65%
same,Population Fragmented Nuclei (%),[7],36%
same,Population Healthy Nuclei (%),[7],50%
same,Population Hoechst High Intensity Objects (%),[7],18%
same,Population Membrane Permeable-Phenotype (%),[7],2%
same,Population Mitochondria Different-Phenotype (%),[7],47%
same,Population Mitotic Cells (%),[7],34%
same,Population Normal (%),[7],81%
same,Population Pyknosed Nuclei (%),[7],13%
same,Population Tubulin-Different-Phenotype (%),[7],15%
same,Total Cell Count,[7],197
same,Population Apoptotic (%),[8],50%
same,Population Fragmented Nuclei (%),[8],26%
same,Population Healthy Nuclei (%),[8],56%
same,Population Hoechst High Intensity Objects (%),[8],29%
same,Population Membrane Permeable-Phenotype (%),[8],0%
same,Population Mitochondria Different-Phenotype (%),[8],23%
same,Population Mitotic Cells (%),[8],50%
same,Population Normal (%),[8],70%
same,Population Pyknosed Nuclei (%),[8],17%
same,Population Tubulin-Different-Phenotype (%),[8],11%
same,Total Cell Count,[8],90
same,Population Apoptotic (%),[9],53%
same,Population Fragmented Nuclei (%),[9],16%
same,Population Healthy Nuclei (%),[9],54%
same,Population Hoechst High Intensity Objects (%),[9],4%
same,Population Membrane Permeable-Phenotype (%),[9],6%
same,Population Mitochondria Different-Phenotype (%),[9],34%
same,Population Mitotic Cells (%),[9],46%
same,Population Normal (%),[9],95%
same,Population Pyknosed Nuclei (%),[9],28%
same,Population Tubulin-Different-Phenotype (%),[9],15%
same,Total Cell Count,[9],257
same,Population Apoptotic (%),[10],55%
same,Population Fragmented Nuclei (%),[10],11%
same,Population Healthy Nuclei (%),[10],81%
same,Population Hoechst High Intensity Objects (%),[10],7%
same,Population Membrane Permeable-Phenotype (%),[10],15%
same,Population Mitochondria Different-Phenotype (%),[10],17%
same,Population Mitotic Cells (%),[10],44%
same,Population Normal (%),[10],92%
same,Population Pyknosed Nuclei (%),[10],7%
same,Population Tubulin-Different-Phenotype (%),[10],20%
same,Total Cell Count,[10],55
same,Population Apoptotic (%),[11],62%
same,Population Fragmented Nuclei (%),[11],45%
same,Population Healthy Nuclei (%),[11],33%
same,Population Hoechst High Intensity Objects (%),[11],20%
same,Population Membrane Permeable-Phenotype (%),[11],14%
same,Population Mitochondria Different-Phenotype (%),[11],36%
same,Population Mitotic Cells (%),[11],37%
same,Population Normal (%),[11],79%
same,Population Pyknosed Nuclei (%),[11],21%
same,Population Tubulin-Different-Phenotype (%),[11],21%
same,Total Cell Count,[11],200
same,Population Apoptotic (%),[12],69%
same,Population Fragmented Nuclei (%),[12],26%
same,Population Healthy Nuclei (%),[12],48%
same,Population Hoechst High Intensity Objects (%),[12],27%
same,Population Membrane Permeable-Phenotype (%),[12],8%
same,Population Mitochondria Different-Phenotype (%),[12],25%
same,Population Mitotic Cells (%),[12],30%
same,Population Normal (%),[12],72%
same,Population Pyknosed Nuclei (%),[12],26%
same,Population Tubulin-Different-Phenotype (%),[12],20%
same,Total Cell Count,[12],127
